{"data": "Published values of several laboratories", "Tmem97": "Sigma intracellular receptor 2 (Tmem97, Rattus norvegicus, UniProt Q5U3Y7)", "HTR2C": "5-hydroxytryptamine receptor 2C (HTR2C, Homo sapiens, UniProt P28335)", "HTR2B": "5-hydroxytryptamine receptor 2B (HTR2B, Homo sapiens, UniProt P41595)", "blaNDM-1": "Metallo-beta-lactamase type 2 (blaNDM-1, Klebsiella pneumoniae, UniProt C7C422)", "note": "Protocols differ between the studies behind these lines."}
{"Compound": "CCCCN1CCc2cc(OC)c(OC)cc2C1", "target": "Tmem97", "test": "ligand displacement, radioligand", "conditions": "cell membranes", "endpoint": "Ki", "result": "15 nM"}
{"Compound": "C[C@H](N)Cn1ncc2ccc3c(c21)CCCO3", "target": "5-hydroxytryptamine receptor 2A (Rattus norvegicus, UniProt P14842)", "test": "calcium signal, agonist, fluorescence", "endpoint": "EC50", "result": "22.5 nM"}
{"Compound": "COc1cc2c3c(c1OC)-c1ccccc1CC3NCC2 (centres unmarked)", "target": "HTR2C", "test": "ligand displacement, radioligand", "conditions": "cell membranes", "endpoint": "Ki", "result": "446 nM"}
{"Compound": "CSC[C@@]12C[C@@H]1[C@@H](n1cnc3c(N[C@H](C(C)C)C4CC4)nc(Cl)nc31)[C@H](O)[C@@H]2O", "target": "HTR2C", "test": "ligand displacement, radioligand", "endpoint": "Ki", "result": "2570 nM"}
{"Compound": "COc1cc(CC(C)N)c(OC)cc1I (centres unmarked)", "target": "HTR2B", "test": "ligand displacement, radioligand", "endpoint": "Ki", "result": "1.2 nM"}
{"Compound": "CCC1CCN(C(=O)[C@H](CCCNC(=N)N)NS(=O)(=O)c2cccc3c(N(C)C)cccc23)CC1", "target": "Prothrombin (F2, Bos taurus, UniProt P00735)", "test": "binding, ITC", "endpoint": "Kd", "result": "22 nM"}
{"Compound": "CC(C)[C@@H](Nc1nc(I)nc2c1ncn2[C@H]1[C@H](O)[C@H](O)[C@]2(CO)C[C@H]12)C1CC1", "target": "HTR2C", "test": "ligand displacement, radioligand", "endpoint": "Ki", "result": "344 nM"}
{"Compound": "CCN(CC)CCNC(=O)c1ccc(F)cc1", "target": "Tmem97", "test": "ligand displacement, radioligand", "conditions": "cell membranes", "endpoint": "Ki", "result": "120000 nM"}
{"Compound": "COc1cc2c3c(c1OC)-c1ccccc1C[C@H]3N(C)CC2", "target": "HTR2C", "test": "ligand displacement, radioligand", "conditions": "cell membranes", "endpoint": "Ki", "result": "22.2 nM"}
{"Compound": "COc1ccc2cccc(C(CO)CNC(=O)CF)c2c1 (centres unmarked)", "target": "Melatonin receptor type 1A (MTNR1A, Homo sapiens, UniProt P48039)", "test": "GTPγS binding, agonist, radiometric", "conditions": "cell membranes", "endpoint": "EC50", "result": "79.4 nM"}
{"Compound": "CN(C)CCc1c[nH]c2ccc(Cn3cncn3)cc12", "target": "HTR2B", "test": "calcium signal, agonist, fluorescence", "endpoint": "EC50", "result": "14000 nM"}
{"Compound": "CC1(C)S[C@H]2CS[C@H](CS)N2[C@@H]1C(=O)O", "target": "blaNDM-1", "test": "enzyme activity, inhibitor, absorbance", "conditions": "pH 7.5", "endpoint": "Ki", "result": "18000 nM"}
{"Compound": "CCCN1CCc2cc(OC)cc3c2[C@H]1Cc1ccc(O)c(O)c1-3", "target": "D(3) dopamine receptor (Drd3, Rattus norvegicus, UniProt P19020)", "test": "binding, radioligand", "conditions": "cell membranes", "endpoint": "Kd", "result": "2.02 nM"}
{"Compound": "CC(C)C(Nc1nc(Cl)nc2c1ncn2[C@H]1[C@H](O)[C@H](O)[C@]2(CO)C[C@H]12)C(C)C", "target": "HTR2C", "test": "ligand displacement, radioligand", "endpoint": "Ki", "result": "1160 nM"}
{"Compound": "COc1cc(CC(C)N)c(OC)cc1I (racemic)", "target": "HTR2C", "test": "ligand displacement, radioligand", "endpoint": "Ki", "result": "0.42 nM"}
{"Compound": "CSc1nc(N[C@H](C(C)C)C2CC2)c2ncn([C@H]3[C@H](O)[C@H](O)[C@]4(CO)C[C@H]34)c2n1", "target": "HTR2C", "test": "ligand displacement, radioligand", "endpoint": "Ki", "result": "432 nM"}
{"Compound": "O=C(O)[C@H]1CS[C@@H]2CS[C@@H](CS)N12", "target": "blaNDM-1", "test": "enzyme activity, inhibitor, absorbance", "conditions": "pH 7.5", "endpoint": "Ki", "result": "19000 nM"}
